Sampled rows, rich in hits. Any-hit rate of the full collection: about 3.1%.
KCNK3 inh: human KCNK3 channel inhibition, primary screen; CHO-KCNK3 thallium flux, FluxOR fluorescence; hits give low values; B-score at 10 µM; 0.84% of 340,000 active; AID 602410;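 active means B-score under library mean minus 4 SD, starting fluorescence ratio at most library mean plus 5 SD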;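 further: more negative B-score means stronger inhibition of thallium flux through KCNK3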
Target sequence (O14649 whole entry, looked up): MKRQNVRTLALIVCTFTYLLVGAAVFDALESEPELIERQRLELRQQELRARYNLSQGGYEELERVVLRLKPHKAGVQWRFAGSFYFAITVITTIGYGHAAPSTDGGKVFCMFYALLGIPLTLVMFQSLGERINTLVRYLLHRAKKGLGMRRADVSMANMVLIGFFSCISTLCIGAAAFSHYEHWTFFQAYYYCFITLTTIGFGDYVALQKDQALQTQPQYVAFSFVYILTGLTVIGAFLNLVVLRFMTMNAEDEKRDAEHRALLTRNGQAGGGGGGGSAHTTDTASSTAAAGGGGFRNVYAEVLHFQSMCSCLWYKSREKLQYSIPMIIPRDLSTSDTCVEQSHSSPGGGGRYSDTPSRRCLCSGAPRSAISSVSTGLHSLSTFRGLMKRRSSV
KCNK9 block: human KCNK9 channel inhibition. Q9NPC2. HEK293 KCNK9, FluxOR thallium flux fluorescence; hits give low values. B-score at 10 µM. 1.2% of 310,000 active;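 active means ratio B-score over 3 SD below the library mean, with starting fluorescence within 5 SD of its mean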;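 further: negative B-score means less thallium flux so channel inhibition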
Target sequence (Q9NPC2 whole entry, looked up): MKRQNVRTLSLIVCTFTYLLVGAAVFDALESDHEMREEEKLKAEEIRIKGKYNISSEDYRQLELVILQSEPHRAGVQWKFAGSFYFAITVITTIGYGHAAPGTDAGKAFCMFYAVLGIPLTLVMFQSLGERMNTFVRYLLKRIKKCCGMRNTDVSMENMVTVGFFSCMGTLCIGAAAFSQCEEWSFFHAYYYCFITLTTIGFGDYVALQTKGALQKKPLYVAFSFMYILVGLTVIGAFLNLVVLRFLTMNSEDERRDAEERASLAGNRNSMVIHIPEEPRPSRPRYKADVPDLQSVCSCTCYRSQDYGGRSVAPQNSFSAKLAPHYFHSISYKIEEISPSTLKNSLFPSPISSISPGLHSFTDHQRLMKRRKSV
KCNQ1 act: potentiators or activators of human KCNQ1 potassium channel; P51787; CHO-K1 KCNQ1, thallium flux FluxOR fluorescence; hits give high values; B-score at 10 µM; 0.35% of 310,000 active; AID 2648;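 active means fluorescence ratio B-score, a plate-corrected score, at least three library SD, with initial intensity B-score within 5 SD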
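assay system = KCNQ1-transfected CHO-K1 cells | medium = assay buffer with matched DMSO | probe or stimulus = depolarizing K+/Tl+ stimulus, K2SO4 and Tl2SO4 each 12.5 mM in 5x stock | dosing = single dose | incubation = dye 90 min, compound 20 min, room temperature | detection = kinetic FluxOR fluorescence, 10 s baseline plus 110 s post-stimulus | evaluation = ratio B score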
KCNQ1 inh: blocks the human KCNQ1 potassium channel | CHO-K1 KCNQ1, FluxOR thallium flux fluorescence; hits give high values | B-score at 10 µM | 1.3% of 310,000 active | AID 2642;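 active means compounds whose thallium flux B-score, printed positive for inhibition, exceeds three library SD while starting fluorescence stays within three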;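 further: channel opened by potassium depolarization with thallium stimulus after 20 min compound exposure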
hERG protect: hERG (human) protection from proarrhythmic block; Q12809; CHO-hERG, FluxOR thallium flux, dofetilide IC70 present; activation (rescue from dofetilide block), less the hit threshold, % at 10 µM; 0.51% of 310,000 active;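 active means activation above the mean of controls blocked by dofetilide plus 5 SD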;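 further: thallium influx through hERG after potassium depolarization seen as dye fluorescence rise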
KCNK9 inh conf: human KCNK9 inhibitor confirmation. shares compounds with KCNK9 block. HEK293 KCNK9 cells, FluxOR thallium flux fluorescence. inhibition, % at 10 µM. 43% of 4,900 active. AID 492992;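 active means thallium signal inhibited by more than 5 SD of the compound-free buffer control wells, on both duplicate plates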
Kir21 sel: mouse Kir2.1 off-target activity of KCNK9 modulators | inhibition, % at 10 µM | Kir2.1 cells, FluxOR thallium flux fluorescence | 4% of 4,900 active | shares compounds with KCNK9 block;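 active means thallium signal drop more than 5 SD beyond the mean of the no-compound control wells, seen in both duplicate plates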;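 further: signal is fluorescence rise after thallium addition divided by baseline fluorescence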
KCNK9 uninduced: non-induced cell nonspecific activity of KCNK9 modulators; shares compounds with KCNK9 block; non-induced KCNK9-HEK293, FluxOR thallium flux; inhibition, % at 10 µM; 40% of 4,900 active; AID 492997;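 active means thallium signal drop beyond 5 SD of the untreated control mean, on both duplicate plates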
KCNK3 inh conf: confirmation of human KCNK3 two-pore domain potassium channel inhibitors; shares compounds with KCNK3 inh; CHO-KCNK3 thallium flux, FluxOR fluorescence; 0% buffer, 100% carvedilol maximal block; ratio percent of control, % at 10 µM; 99% of 2,400 active; AID 651638;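 active means ratio percent of control, averaged over triplicates, above buffer control mean plus 5 SD, cut at about 64% in these data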;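 further: ratio is the fluorescence rise from min to max over baseline after thallium stimulus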
KCNK3 uninduced: counter-screen for KCNK3 inhibitors: effect in non-induced cells; non-induced KCNK3 parental cells, FluxOR thallium flux; hits give low values; 40% of 2,400 active; thallium flux ratio (lower = more inhibition) at 10 µM; shares compounds with KCNK3 inh;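 active means thallium flux ratio, averaged over three wells, more than 5 SD below the buffer control mean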;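 further: host cells are CHO cells without KCNK3 induction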
Numbers stand for hits; i = inactive; nt = no result shown.

SMILES	KCNK3 inh	KCNK9 block	KCNQ1 act	KCNQ1 inh	hERG protect	KCNK9 inh conf	Kir21 sel	KCNK9 uninduced	KCNK3 inh conf	KCNK3 uninduced
O=C(CNc1ccccc1F)Nc1cccc2ccccc12	-14.4	-11.5	i	i	i	49.0%	i	i	112.3	0.158
Cn1c(CNc2ccc(Cl)cc2)nc2ccccc21	i	i	i	i	i	nt	nt	nt	nt	nt
CCOC(=O)Cc1c(C)nc2c(-c3ccccc3)c(C)nn2c1C	i	i	i	i	i	i	i	i	nt	nt
C/C=C(/C)C(=O)OC1c2c(ccc3ccc(=O)oc23)OC(C)(C)C1OC(=O)/C(C)=C\C (stereo unspecified)	-9.13	-13.2	i	i	i	59.0%	i	35.0%	126.3	0.138
C=CCN(c1nc(C)cc(OC)n1)S(=O)(=O)c1ccc(C)cc1	i	i	i	i	i	nt	nt	nt	nt	nt
CNCc1cc(Br)c(OCC(=O)Nc2ccccc2OC)c(OC)c1	i	i	i	i	i	nt	nt	nt	nt	nt
O=C(O)COc1ccc(/C=C/c2nc(-c3ccccc3O)n[nH]2)cc1	i	i	i	i	i	nt	nt	nt	nt	nt
COc1ccccc1C(=O)Nc1ccc(C(=O)c2ccccc2)cc1	-13	-12.3	i	i	i	61.0%	i	i	127.3	0.132
Cc1cc(C)c2oc(=O)cc(CN3CCCCC3)c2c1	i	i	i	i	i	i	i	i	nt	nt
Cc1ccsc1CN(C)CC(=O)Nc1ccc([N+](=O)[O-])cc1Cl	-9.5	-21	i	i	i	64%	i	48%	135	0.13
Cc1c(C(=O)c2ccc(Cl)c(Cl)c2)cnc2cc3c(cc12)OCO3	-11	-9.9	i	i	i	73%	i	44%	100	i
O=C(OC1CO[C@H]2O[C@@H]1[C@H](OC(=O)c1ccccc1)[C@H]2OC(=O)c1ccccc1)c1ccccc1 (stereo partly specified)	i	i	i	i	i	i	i	i	nt	nt
O=C(Nc1nc2c(s1)CCCC2)c1nn(Cc2ccccc2)c(=O)c2ccccc12	-9	-14	i	i	i	72%	i	i	101	i
COc1ccc(C2CC(O)(c3ccccc3)Oc3cc(OC)c(OC)c(OC)c32)cc1 (stereo unspecified)	i	i	i	i	i	nt	nt	nt	nt	nt
CCC1CCCCN1S(=O)(=O)c1ccc(NC(=O)c2cccs2)cc1 (stereo unspecified)	-11	-8.3	i	i	i	52%	i	28%	107	i
Cc1ccc(C(=O)N2CC(C)SC2=Nc2cccc(S(=O)(=O)N(C)C)c2)cc1 (stereo unspecified)	i	i	i	i	i	nt	nt	nt	nt	nt
CCCCCCN=C1CC(C)(C)CC(=O)/C1=C(/O)CCC	-10	-18	i	i	i	66%	i	40%	94	i
CC1CCCC(NC(=O)COC(=O)c2ccc3ncsc3c2)C1C (stereo unspecified)	i	nt	nt	nt	nt	nt	nt	nt	nt	nt
C=CC(C)(O)CCCC(C)CCCC(C)CCCC(C)C (stereo unspecified)	i	nt	nt	nt	nt	nt	nt	nt	nt	nt
O=C(c1ccccc1)c1cccc(NC(=O)c2ccc(Br)o2)c1	-9.73	-9.15	i	i	i	i	i	i	105.7	i
CC(CCc1ccco1)NC(=O)c1cc2c(-c3ccccc3F)nn(C)c2s1 (stereo unspecified)	-13	-8.4	i	i	i	28%	i	i	120	0.14
COc1ccc(-n2nc(C(=O)NCC(=O)Nc3cc(OC)ccc3OC)c3ccccc3c2=O)cc1	-11.4	-13.6	i	i	i	i	i	i	89.3	i
CCCCC(CC)C(=O)Oc1ccc(O)c(C(C)(C)C)c1 (stereo unspecified)	-12	-16	i	i	i	74%	i	31%	79	i
O=C1Nc2ccc(C(=O)O)c(O)c2C1=O	i	nt	nt	nt	nt	nt	nt	nt	nt	nt
Cc1cccc(-c2nnc(-c3cccc(NC(=O)Cc4cccs4)c3)o2)c1	-15.9	-17.1	i	i	i	54.0%	i	29.5%	148.3	0.14
SMILES	KCNK3 inh	KCNK9 block	KCNQ1 act	KCNQ1 inh	hERG protect	KCNK9 inh conf	Kir21 sel	KCNK9 uninduced	KCNK3 inh conf	KCNK3 uninduced
O=C(CSc1ccncc1)Nc1ccc2ccccc2c1	i	i	i	i	i	nt	nt	nt	nt	nt
COc1ccc(/C=N/NC(=O)c2ccoc2C)cc1COc1c(C)cccc1C	-12.8	-11.4	i	12	i	47.5%	i	i	113.0	0.138
CCOC(=O)c1ccc(NC(=O)c2cccc3c2C(=O)N(CC2CCCO2)C3)cc1 (stereo unspecified)	-9.3	-8.6	i	i	i	64%	i	i	131	0.13
O=S(=O)(c1ccccc1)N1CCN(Cc2ccc(Cl)cc2)CC1	i	i	i	i	i	i	i	i	nt	nt
Cc1ccc(NC(=O)c2cccc3c2C(=O)N(C2CCCCC2)C3)cc1	-9.4	-9.6	i	i	i	32%	i	26%	117	i
CC(/C=N/NC(=O)c1ccc(Cn2cc([N+](=O)[O-])cn2)o1)=C\c1ccccc1	i	i	i	i	i	nt	nt	nt	nt	nt
Cc1cc(OCC(=O)N2CCc3ccccc3C2)c2c(-c3ccccc3)cc(=O)oc2c1	-11	i	i	i	i	i	i	i	99	i
CC(C)(C)n1nnnc1C(c1ccccn1)N(Cc1ccccc1)Cc1ccc(Cl)cc1 (stereo unspecified)	-9.2	-16	i	i	i	60%	i	46%	100	0.15
CCCN(CC(=O)Nc1ccccc1C)C(=O)C1CC(=O)N(c2ccc(CC)cc2)C1 (stereo unspecified)	i	nt	nt	nt	nt	nt	nt	nt	nt	nt
CCn1cc(Br)c(C(=O)Nc2ccc(C(=O)OC(C)C)cc2)n1	-9.7	-10.7	i	i	i	41.0%	i	25.5%	99.3	i
CCN1CC2=C(OC(N)=C(C#N)C2c2cccs2)/C(=C\c2cccs2)C1 (stereo unspecified)	i	-8.68	i	i	i	28.5%	i	25.5%	130.3	0.12
O=C(Nc1cccc(NC(=O)c2ccco2)c1)c1cccc(Br)c1	-13.3	-10.5	i	i	i	59.0%	i	i	100.0	i
O=S(=O)(c1ccccc1)N1N=C(c2ccc(Br)cc2)CC1c1ccco1 (stereo unspecified)	-10.1	-11.1	i	i	i	38.0%	i	39.0%	102.7	i
COC(=O)C1=C(C)N=C2SC(C)C(=O)N2C1c1cccc(F)c1 (stereo unspecified)	-12	-13	i	i	i	74%	i	50%	102	i
N#Cc1ccccc1OCC(=O)OCC(=O)NC1CC1	i	nt	nt	nt	nt	nt	nt	nt	nt	nt
COc1ccc(OCCSc2ncccn2)cc1	i	i	i	i	i	nt	nt	nt	nt	nt
